ChEMBL document CHEMBL2040719, “Fragment-based design of symmetrical bis-benzimidazoles as selective inhibitors of the trimethoprim-resistant, type II R67 dihydrofolate reductase” (J Med Chem, 2012)
Active and inactive are the calls of the source. The calls are words filed in the database; no cut-off is given here.

Tests used:
[1] = Inhibition of recombinant type N-terminal His6-tagged 2 R67 DHFR expressed in Escherichia coli BL21 using DHF as substrate by spectrophotometry
Summary of the method: (§1)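 His-tagged R67 DHFR purified from E. coli by Ni affinity with an imidazole gradient. Activity followed as NADPH plus DHF depletion at 340 nm (Δε 12800 M⁻¹cm⁻¹) in 400 mM HEPES pH 7.0 with 10% final DMSO. Reactions started with 250 nM enzyme; initial rates (<10% conversion). Ki via Cheng–Prusoff with KM(NADPH) 1.6 μM, assuming competitive inhibition.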

[2] = biological target: T1, Dihydrofolate reductase (Homo sapiens) (UniProt P00374); assay: Inhibition of human chromosomal DHFR expressed in Escherichia coli BL21 using DHF as substrate assessed as remaining activity at 1 mM by spectrophotometry relative to control
T1 sequence (whole entry): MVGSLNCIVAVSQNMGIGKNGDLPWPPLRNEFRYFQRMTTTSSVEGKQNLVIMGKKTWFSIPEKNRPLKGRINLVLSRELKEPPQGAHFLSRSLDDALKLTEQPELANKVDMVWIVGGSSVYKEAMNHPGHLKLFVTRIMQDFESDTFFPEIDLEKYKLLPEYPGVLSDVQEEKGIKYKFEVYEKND
Summary of the method: (§2)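 Human chromosomal DHFR overexpressed in E. coli BL21(DE3). Spectrophotometric assay at 340 nm following NADPH/DHF depletion in 50 mM potassium phosphate pH 8.0, 10% final DMSO, initial rates. Each compound was tested at its highest concentration allowed by solubility and absorbance; activity reported relative to the uninhibited control.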

[3] = Cytotoxicity against mouse 3T6 cells assessed as cell death at 200 uM after 72 hrs by MTT assay; format: cell-based
Summary of the method: (§3)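 Mouse 3T6 embryonic fibroblasts in DMEM + 10% heat-inactivated FBS, 37 °C, 5% CO2, seeded at 5×10³ cells/well. Eight dilutions 0.05–200 μM from DMSO, medium with compound renewed at 24 h, 48 h further incubation. MTT 3 h, read at 540 nm with 690 nm reference. Triplicates; % inhibition versus blank-corrected solvent controls; IC50 from the plot.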

Escherichia coli = assay: Antibacterial activity against Escherichia coli […] expressing […] up to 1 mM in presence of 50 ug/mL Trimethoprim; format: functional, organism-based
Summary of the method: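 E. coli XL1-Blue expressing R67 DHFR grown in M9 minimal medium with 50 μg/mL TMP to block chromosomal DHFR; growth inhibition tested up to 1 mM (maximal concentration).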

[4] = biological target: T1, Dihydrofolate reductase (Homo sapiens); assay: Inhibition of human chromosomal DHFR expressed in Escherichia coli BL21 using DHF as substrate assessed as remaining activity at 30 mM by spectrophotometry relative to control; summary of the method: as §2
[5] = biological target: T1, Dihydrofolate reductase (Homo sapiens); assay: Inhibition of human chromosomal DHFR expressed in Escherichia coli BL21 using DHF as substrate assessed as remaining activity at 10 mM by spectrophotometry relative to control; summary of the method: as §2
[6] = biological target: T1, Dihydrofolate reductase (Homo sapiens); assay: Inhibition of human chromosomal DHFR expressed in Escherichia coli BL21 using DHF as substrate assessed as remaining activity at 5 mM by spectrophotometry relative to control; summary of the method: as §2
[7] = Inhibition of Escherichia coli R67 DHFR; summary of the method: as §1
[8] = biological target: T1, Dihydrofolate reductase (Homo sapiens); assay: Inhibition of human chromosomal DHFR expressed in Escherichia coli BL21 using DHF as substrate assessed as remaining activity at 2.5 mM by spectrophotometry relative to control; summary of the method: as §2
[9] = biological target: T1, Dihydrofolate reductase (Homo sapiens); assay: Inhibition of human chromosomal DHFR expressed in Escherichia coli BL21 using DHF as substrate assessed as remaining activity at 300 uM by spectrophotometry relative to control
[10] = Cytotoxicity against mouse 3T6 cells after 72 hrs by MTT assay; format: cell-based; summary of the method: as §3
[11] = biological target: T1, Dihydrofolate reductase (Homo sapiens); assay: Inhibition of human chromosomal DHFR expressed in Escherichia coli BL21 using DHF as substrate assessed as remaining activity at 400 uM by spectrophotometry relative to control
[12] = Competitive inhibition of recombinant R67 DHFR expressed in Escherichia coli BL21 using 25 to 164 uM DHF as substrate by Dixon plot analysis in the presence of 50 uM of NADPH
Summary of the method: (§4)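 Dixon method in 50 mM potassium phosphate pH 7.0, 10% DMSO. NADPH series: DHF fixed at 50 μM, NADPH at 5 or 80 μM, inhibitor over a range spanning Ki. DHF series: NADPH fixed at 50 μM. Reciprocal rates plotted against inhibitor concentration; Ki taken from the slope intersection; triplicates, mean ± SD.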

[13] = Competitive inhibition of recombinant R67 DHFR expressed in Escherichia coli BL21 using DHF as substrate by Dixon plot analysis in the presence of 5 to 80 uM NADPH; summary of the method: as §4

Structure (SMILES) | inhibition [1] | IC50 [1] [µM] | Ki [1] [µM] | also measured
COc1ccc2cc(C(=O)O)ccc2c1 | inactive |  |  | 
O=C(O)c1ccc2[nH]c(-c3ccc(OCC(O)COc4ccc(-c5nc6cc(C(=O)O)ccc6[nH]5)cc4)cc3)nc2c1 |  | 130 | 4 | Activity [2]: 95%; Activity [3]: 40%; Activity (Escherichia coli): inactive
c1ccc2[nH]cnc2c1 | inactive |  |  | 
Oc1nncc2ccccc12 [PHTHALAZINONE] |  | 17000 | 530 | Activity [4]: 97%
O=C(O)c1ccc2[nH]cnc2c1 |  | 2600 | 80 | Activity [5]: 75%
O=C(O)c1cc2nccnc2s1 |  | 2000 | 61 | Activity [6]: 37%
Nc1c(/N=N/c2ccc(-c3ccc(/N=N/c4cc(S(=O)(=O)O)c5ccccc5c4N)cc3)cc2)cc(S(=O)(=O)O)c2ccccc12 [CONGO RED] |  |  |  | Ki [7]: 2 µM
O=C(O)c1ccc2cc(O)ccc2c1 |  | 6100 | 190 | Activity [5]: 13%
COc1cc2c(OC)cccc2cc1C(=O)O |  | 1800 | 55 | Activity [6]: 14%
CO[C@@H]1[C@@H](OC(N)=O)[C@@H](O)[C@H](Oc2ccc3c(O)c(NC(=O)c4ccc(O)c(CC=C(C)C)c4)c(=O)oc3c2C)OC1(C)C [NOVOBIOCIN] |  |  |  | Ki [7]: 70 µM
O=C(O)c1ccc2c(c1)OCO2 | inactive |  |  | 
O=C(O)c1ccc2[nH]nnc2c1 |  | 8400 | 260 | Activity [4]: 69%

Further lines, with some results ahead:

inhibition [1] | IC50 [1] [µM] | Structure (SMILES) | Ki [1] [µM] | also measured
inactive |  | CC(C)n1nnc2cc(C(=O)O)ccc21 |  | 
inactive |  | Cc1nc2cc(C(=O)O)ccc2[nH]1 |  | 
 | 1700 | Nc1ccc2cc(C(=O)O)ccc2c1 | 51 | Activity [8]: 14%
 | ≥ 300 | c1ccc2[nH]c(-c3ccc(OCCCCCOc4ccc(-c5nc6ccccc6[nH]5)cc4)cc3)nc2c1 |  | Activity [9]: 110%; IC50 [10]: 0.98 µM
inactive |  | Nc1cc2ccccc2cc1C(=O)O |  | 
 | 64 | O=C(O)c1ccc2[nH]c(-c3ccc(OCCCCCOc4ccc(-c5nc6cc(C(=O)O)ccc6[nH]5)cc4)cc3)nc2c1 | 2 | Activity [11]: 95%; Activity [3]: 40%; Ki [12]: 9.7 µM; Activity (Escherichia coli): inactive; Ki [13]: 4.2 µM
 | ≥ 1000 | O=C(O)c1ccc(OCCCCCOc2ccc(C(=O)O)cc2)cc1 |  | Activity [2]: 100%; IC50 [10]: 34 µM
